Assay results gathered from unrelated publications.
Compare with care: the assays were run in different laboratories.
MAP4K1: Mitogen-activated protein kinase kinase kinase kinase 1 (MAP4K1, Homo sapiens, UniProt Q92918)
Oprd1: Delta-type opioid receptor (Oprd1, Rattus norvegicus, UniProt P33533)
CTSB: Cathepsin B (CTSB, Homo sapiens, UniProt P07858)

Structure (SMILES) | target | assay | setting | endpoint | value
Cc1nn(C)cc1-c1nc2c(N3CCN(Cc4ccc(Cl)cc4)CC3)c(Cl)cnc2[nH]1 | MAP4K1 | binding, competition with immobilised ligand | 1 µM | remaining binding | 74%
C#Cc1n[nH]c2c(-c3cn([C@@H](C)c4ccccc4)c(=O)[nH]c3=O)cc(F)cc12 | Tyrosine-protein kinase ZAP-70 (ZAP70, Homo sapiens, UniProt P43403) | enzyme activity, inhibitor | 0.1 µM | inhibition | 2%
CCCC[C@H]1CNCCN1C[C@@H]1CCCN1C[C@@H](Cc1ccc2ccccc2c1)N1CCN(CCC23CC4CC(CC(C4)C2)C3)[C@H]([C@@H](C)O)C1 | Oprd1 | ligand displacement, radioligand | 0.5 µM, 2 h, pH 7.5, cell membranes | remaining binding | 87.3%
C#Cc1n[nH]c2c(-c3cn(C(C)c4ccccn4)c(=O)[nH]c3=O)cc(F)cc12 (stereo not shown) | Cyclin-dependent kinase 2, with cyclin E1 (CDK2, Homo sapiens, UniProt P24941) | enzyme activity, inhibitor | 1 µM | inhibition | -13.7%
Oc1ccc(C[C@@H]2CN([C@H](Cc3ccc4ccccc4c3)CN3CCC[C@H]3CN3CCNC[C@@H]3Cc3ccc4ccccc4c3)CCN2CCC23CC4CC(CC(C4)C2)C3)cc1 | Oprd1 | ligand displacement, radioligand | 0.5 µM, 2 h, pH 7.5, cell membranes | remaining binding | 94.4%
CN1CCN(c2ccc(Nc3nccc(-c4ccccc4)n3)cc2C(F)(F)F)CC1 | Cyclin-dependent kinase 2 homolog (CRK2, Plasmodium falciparum, UniProt P61075) | cell-free assay | 10 µM | remaining signal | 100%
CC[C@@H](C)[C@@H]1CN([C@@H](CC2CCCCC2)CN2CCC[C@H]2CN2CCNC[C@@H]2CO)CCN1CCc1ccc(Cl)c(Cl)c1 | Oprd1 | ligand displacement, radioligand | 0.5 µM, 2 h, pH 7.5, cell membranes | remaining binding | 94%
CCOC(=O)c1ccc(OC(=O)CCCCCNC(=N)N)cc1 | CTSB | enzyme activity, inhibitor | 10 µM | inhibition | 0%
COc1ncccc1-c1cnn2ccc(N3CCN(C(=O)OC(C)C)CC3)nc12 | MAP4K1 | binding, competition with immobilised ligand | 1 µM | remaining binding | 80%
CN(C(=O)[C@H](Cc1ccccc1)NC(=O)[C@@H](NC(=O)OCc1ccccc1)C(C)(C)C)N(C#N)CCC(N)=O | CTSB | enzyme activity, inhibitor |  | kon | 7020 M⁻¹ s⁻¹
CCN(CC)CCCC[C@H](NC(=O)[C@H](CC(C)C)NC(=O)[C@H](C)NC(=O)[C@H](Cc1ccccc1)NC(=O)c1ccc(C(C)(C)C)cc1)C(=O)N[C@@H](CO)C(=O)OC | 5-hydroxytryptamine receptor 6 (HTR6, Homo sapiens, UniProt P50406) | ligand displacement, radioligand | 10 µM | inhibition | -5%
Nc1ncc(-c2nc(N3CCOCC3)nc(N3CCOCC3)n2)c(C(F)F)n1 | Mitogen-activated protein kinase 6 (MAPK6, Homo sapiens, UniProt Q16659) | binding, competition with immobilised ligand | 10 µM | remaining binding | 88%
N=C(N)c1ccc2cc(OC(=O)c3ccc(N=C(N)N)cc3)ccc2c1 | Dipeptidyl peptidase 9 (DPP9, Homo sapiens, UniProt Q86TI2) | enzyme activity, inhibitor | 10 µM | inhibition | 13%
